In the array DNA melting data of Ke et al. (doi:10.1101/2024.01.08.574731):

What was measured:
[1] = folding enthalpy; higher = less favourable; fluorescence melt of hairpins on a sequencing array, two-state fit; conditions: sodium 0.088 M
Outline: (§1)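 Hairpins were imaged by Cy3 fluorescence on a sequenced MiSeq flow cell with annealed Cy3 and quencher oligos, in 50 mM Na-HEPES pH 8.0, 25 mM NaCl, in 2.5 °C steps up to 60 °C. Bootstrapped two-state fits of normalised signals gave melting temperature and folding enthalpy. Four replicates were combined by inverse variance, and fitted temperatures were raised by 9.35 °C to match UV melts.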

[2] = melting temperature; fluorescence melt of hairpins on a sequencing array, two-state fit, raised by 9.35 °C to match UV melts; conditions: sodium 0.088 M
Outline: as §1

Row | Sequence | folding enthalpy [1] [kcal/mol] | Tm [2] [°C]
1 | GCGCTGCGAAAGCATCGC (((.(((....))).))) | -60.2 | 58.6
2 | GCGCTGCGAAAGCTCCGC (((..((....))..))) | -20.5 | 49.4
3 | GCGCTGCGAAAGCTGGGC ((.(.((....)).).)) | -24.4 | 62.4
4 | GCGCTGCGAAAGCTGTGC ((.(.((....)).).)) | -34.4 | 59.5
5 | GCGCTGGGAAACCGGTGC ((.(.((....)).).)) | -42.6 | 51.5
6 | GCGCTTCGAAAGAAACGC (((.(((....))).))) | -38.8 | 54.5
7 | GCGCTTGGAAACAAGTGC ((.((((....)))).)) | -50.5 | 56.9
8 | GCGCTTGGAAACGAGCGC (((((.(....).))))) | -52.1 | 63.8
9 | GCGCTTGGAAACGAGTGC ((.((.(....).)).)) | -32.8 | 46.1
10 | GCGCTTTCGAAAGAACGC (((..(((....)))))) | -34.8 | 40.1
11 | GCGGAACACCGC ((((....)))) | -23.2 | 54.6
12 | GCGGAACTCCGC ((((....)))) | -25.7 | 54.9
13 | GCGGAAGGAAACCTCCGC (((((.(....).))))) | -33.2 | 54.1
14 | GCGGAAGGAAACTCCCGC ((((.((....)).)))) | -36.2 | 50
15 | GCGGAAGGAAACTTCTGC ((.((((....)))).)) | -44.6 | 51.4
16 | GCGGACGAAAGTCACCGC ((((((....)))..))) | -29.5 | 51.5
17 | GCGGACGAAAGTCCTCGC ((((((....)))..))) | -14.4 | 51.2
18 | GCGGACGAAAGTCTCCGC ((((((....)))..))) | -25.7 | 51.3
19 | GCGGACGGAAACGCCCAC (.((.((....)).)).) | -18.9 | 36.6
20 | GCGGAGACGAAAGTCCGC (((..(((....)))))) | -32 | 58.5
21 | GCGGAGAGCCGC ((((....)))) | -17.4 | 54.4
22 | GCGGAGCGAAAGCTAAGC ((..(((....)))..)) | -12.8 | 54
23 | GCGGAGCGAAAGCTATGC ((..(((....)))..)) | -16.5 | 44.5
24 | GCGGAGCGAAAGCTTCGC (((.(((....))).))) | -31.2 | 68.6

Row | Sequence | folding enthalpy [1] [kcal/mol] | Tm [2] [°C]
25 | GCGGAGCGAAAGCTTGGC ((..(((....)))..)) | -13.5 | 39.4
26 | GCGGAGCTCCGC ((((....)))) | -20.9 | 55.2
27 | GCGGAGTACCGC ((((....)))) | -24.2 | 55.9
28 | GCGGATCGCCGC ((((....)))) | -19.9 | 55.6
29 | GCGGATGCCGC ((((...)))) | -10.5 | 58.8
30 | GCGGATGGAAACACCCGC ((((.((....)).)))) | -42.9 | 53
31 | GCGGATGGAAACATTCGC (((.(((....))).))) | -43.5 | 55.1
32 | GCGGATTCGAAAGAACGC (((..(((....)))))) | -27.2 | 45.1
33 | GCGGATTGCCGC ((((....)))) | -11.3 | 53.7
34 | GCGGCAAGCCGC ((((....)))) | -28.3 | 68.1
35 | GCGGCAGGAAACTACCGC ((((.((....)).)))) | -41.2 | 53.1
36 | GCGGCAGGAAACTGTCGC (((.(((....))).))) | -38.1 | 67.3
37 | GCGGCCCCCCGC ((((....)))) | -23.8 | 55
38 | GCGGCCGGAAACGACCGC ((((.((....)).)))) | -34.9 | 67.2
39 | GCGGCCTCCGC ((((...)))) | -17.7 | 61.8
40 | GCGGCCTCGAAAGAGCGC (((..(((....)))))) | -25.6 | 52.7
41 | GCGGCGACGAAAGTCCGC (((..(((....)))))) | -17.8 | 55.6
42 | GCGGCGCCCGC ((((...)))) | -15.9 | 60.9
43 | GCGGCTGACCGC ((((....)))) | -24.3 | 58.1
44 | GCGGCTGCGAAAGCACGC (((..(((....)))))) | -16.6 | 57.9
45 | GCGGCTTCCCGC ((((....)))) | -26.3 | 58.2
46 | GCGGCTTCGAAAGAACGC (((..(((....)))))) | -21.4 | 44.6
47 | GCGGGAAACCGC ((((....)))) | -22.9 | 67.3
48 | GCGGGAAGCCGC ((((....)))) | -18.4 | 61.6
